HTRA1 inh = HTRA1 serine protease inhibitors, primary screen, biochemical, fluorescence polarization, HTS; 340,000 tested, 0.5% active; inhibition, % at 5.96 µM; AID 504803, 2011; Q92743; recombinant HTRA1, FP-rhodamine activity-based probe; in the data active = inhibition above about 36%;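 also: 0% = enzyme with DMSO and 100% = wells lacking enzyme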
Target sequence (Q92743 whole entry, looked up): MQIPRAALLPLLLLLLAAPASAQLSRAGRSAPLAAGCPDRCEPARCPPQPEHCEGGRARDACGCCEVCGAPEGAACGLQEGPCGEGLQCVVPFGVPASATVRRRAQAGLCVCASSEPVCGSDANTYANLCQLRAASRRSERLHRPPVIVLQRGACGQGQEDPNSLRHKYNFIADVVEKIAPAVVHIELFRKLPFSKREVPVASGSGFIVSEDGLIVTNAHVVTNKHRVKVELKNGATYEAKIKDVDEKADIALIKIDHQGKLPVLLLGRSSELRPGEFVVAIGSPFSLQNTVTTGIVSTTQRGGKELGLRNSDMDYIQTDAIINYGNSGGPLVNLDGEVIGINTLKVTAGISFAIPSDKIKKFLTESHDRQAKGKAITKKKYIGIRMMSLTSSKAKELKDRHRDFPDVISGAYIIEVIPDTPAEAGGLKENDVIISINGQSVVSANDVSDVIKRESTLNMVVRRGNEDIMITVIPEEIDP
TCR CD3 inh = inhibitors of human TCR-CD3 interaction, primary screen, biochemical, fluorescence, TAMRA-labeled TCR probe; inhibition, % at 9.4 µM; 360,000 tested, 0.37% active; AID 651800, 2012; T-cell receptor (TCR); in the data active = inhibition above about 19%;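 also: recombinant mutant TCR 2C K166C tagged with TAMRA read by polarization; 0% = receptor in buffer alone and 100% = receptor with positive control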
DDE Tn6 FP inh = inhibitors of Tn6 peptide binding to fibrin DD(E), primary screen, biochemical, fluorescence polarization, human fibrin, Tn6 probe; Fibrinogen beta chain (Homo sapiens), P02675; Fibrin DD(E) TRITC-Tn6 fluorescence polarization displacement; inhibition, % at 8.3 µM; 370,000 tested, 0.21% active; AID 720509, 2013;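 active = inhibition above a per-campaign cutoff: mean of compounds within control limits plus 3 SD, cut at about 15% in these data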;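 also: 0% = median of all compound wells on the plate and 100% = blocking peptide control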
DDE Tn7 FP inh = inhibitors of Tn7 peptide binding to fibrin DD(E), primary screen, biochemical, fluorescence polarization, human fibrin, Tn7 probe | 370,000 tested, 0.13% active | FP displacement of FITC-Tn7 peptide from fibrin DD(E); 0% = median of compound wells per plate | inhibition, % at 8.3 µM | Fibrinogen beta chain (Homo sapiens), P02675;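 active = inhibition above the mean of compounds falling within the control limits plus 3 SD of them, cut at about 14% in these data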;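 also: 0% = plate median of compound wells and 100% = 10 µM Aha-Tn7 peptide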
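system = human fibrin DD(E) protein | quantity = DD(E) 2 µM final | medium = Tris/NaCl/CaCl2 buffer, pH 7.8 | also added = labelled Tn7 tracer, 0.1 µM | compound dosing = single point at 8.3 µM | timing = compound with protein 10 min, then 3 h after probe, room temperature | signal = FP measurement | benchmarks = Aha-Tn7 high control | repeats = one replicate per compound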
mABHD4 FP = ABHD4 inhibitors, primary screen, biochemical, fluorescence polarization, mouse; inhibition, % at 8.92 µM; purified mABHD4, FP-Rh probe fluorescence polarization; 370,000 tested, 0.54% active; (Lyso)-N-acylphosphatidylethanolamine lipase (Mus musculus), Q8VD66;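 active = inhibition exceeding the mean over every tested compound plus 3 SD, cut at about 30% in these data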;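 also: 0% = plate median of compound wells and 100% = S159A mutant with DMSO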
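Doses – 8.92 µM, single dose · Material – wild-type mouse ABHD4 protein · Replication – single well per compound (singlicate) · Measure – percent inhibition of probe binding, normalized to plate controls · Schedule – 45 min compound pre-incubation plus 60 min probe step, 25 °C · Detection – fluorescence polarization with parallel and perpendicular emission, 525/598 nm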
SIAE inh = human SIAE inhibitors, primary screen, biochemical, fluorescence polarization, FP-Rh probe, 1536-well HTS; Sialate O-acetylesterase (Homo sapiens), Q9HAT2; SIAE FP-Rh probe binding; inhibition, % at 9.66 µM; 370,000 tested, 0.69% active;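 active = inhibition above a cutoff: mean of compounds within the control limits plus 3 SD of those, cut at about 17% in these data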;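 also: 0% = plate median of compound wells and 100% = probe without SIAE protein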
Active calls of the source: *; nt = no result shown. Compounds with a hit are over-represented: about 1.8% of the library has one in this group of screens.

SMILES	HTRA1 inh	TCR CD3 inh	DDE Tn6 FP inh	DDE Tn7 FP inh	mABHD4 FP	SIAE inh
O=C(NCCc1ccccc1)C1CCCN(S(=O)(=O)c2cccc3nonc23)C1 (stereo not drawn)	1	-1	6	14*	1	2
O=[N+]([O-])c1cc(CN2CCCC2)c2cccnc2c1O	54*	nt	nt	nt	nt	nt
C[C@H](CO)N1C[C@H](C)[C@@H](CN(C)C(=O)Nc2ccccc2)Oc2c(NC(=O)C3CCCCC3)cccc2C1=O	-2	4	-6	-12	1	18*
COc1ccc(-c2cc(C(F)(F)F)n3nc(C(=O)Nc4cc(C)on4)cc3n2)cc1OC	8	1	3	-3	3	18*
O=C(O)c1ccc(/C=N\Nc2ccc(S(=O)(=O)N3CCOCC3)cc2[N+](=O)[O-])cc1	-3	7	0	1	-16	-5
CC1CCN(C2=C(NS(=O)(=O)c3ccccc3)C(=O)c3ccccc3C2=O)CC1	25	8	2	-10	20	8
O=C(NCc1ccccc1)[C@H]1CCCN1C(=O)[C@H]1CCCN1C(=O)c1ccc(F)cc1F	nt	3	-1	-7	-3	-6
CCn1c2ccccc2c2cc(NC(=O)COC(=O)c3cc(F)ccc3C)ccc21	nt	nt	-4	-6	0	0
N#C/C(=C\c1cccnc1)C(=O)Nc1ccccc1	0	4	-3	1	-4	2
S=C(N/N=C/c1ccc2ncccc2c1)Nc1cccnc1	-3	-9	-6	3	0	-5
COc1ccc2ccccc2c1C=NNC(=O)CN1CCN(Cc2ccccc2)CC1	nt	nt	0	-1	3	-4
Oc1c(Cl)cc(CN2CCCCC2)c2cccnc12	46*	nt	nt	nt	nt	nt
COc1ccc(/C=C(\C#N)C(=O)NCC2CCCO2)cc1OC (stereo not drawn)	17	-6	1	3	3	1
COC(=O)c1ccc(C2Nc3ccc(/C(C)=N/NC(=O)C(OC)c4ccccc4)cc3C3C=CCC32)cc1 (stereo not drawn)	21	1	-9	-8	14	22*
CCCc1ccc(-c2cc(NC(=O)Cc3c(C)[nH]c4ccccc34)ccc2N(C)c2cccnc2)cc1	nt	-3	-3	-2	37*	8
O=c1[nH]c2c(s1)C=Nc1ccccc1N2	9	3	7	30*	9	-4
CC(=O)c1ccc(NC(=O)c2ccc3nc(-c4ccco4)c(-c4ccco4)nc3c2)cc1	39*	nt	nt	nt	nt	nt
COc1cccc(CN(C(=O)c2ccco2)C(C(=O)NC2CCCC2)c2cccnc2)c1 (stereo not drawn)	0	-12	2	0	-4	135*
O=C(CSc1nnnn1-c1ccc2c(c1)OCCO2)N1CCc2ccccc21	-3	2	3	2	11	27*
COC(=O)C1CN(Cc2cn(Cc3ccc(F)cc3)nn2)CCS(=O)(=O)N1Cc1ccccc1 (stereo not drawn)	nt	nt	-6	4	-5	2
Cc1[nH]n(-c2ccccc2)c(=O)c1C(c1ccccc1C(=O)O)c1c(C)[nH]n(-c2ccccc2)c1=O	-4	3	-2	-1	5	1
Cc1coc2c1C(=O)C(=O)c1c-2ccc2c(C)cccc12	40*	nt	nt	nt	nt	nt
COc1cc(/C=C2\SC(=O)N(c3ccc(Cl)cc3)C2=O)cc([N+](=O)[O-])c1O	10	-4	-2	-2	37*	8
CN(C)CCCCCCCCCCC(=O)/C=N/O	6	-5	0	1	-1	16
CC(C)(C)OC(=O)N1CCC(N[C@@H](Cc2ccccc2)C(=O)NCCc2c[nH]c3ccccc23)(C(=O)NC2CCCCC2)CC1	nt	nt	2	-4	-2	3
SMILES	HTRA1 inh	TCR CD3 inh	DDE Tn6 FP inh	DDE Tn7 FP inh	mABHD4 FP	SIAE inh
CCOC(=O)c1c(NC(C)=O)sc2c(O)c(Br)cc(Br)c12	0	9	4	8	36*	6
COc1cc(/C=N/Nc2nc3c(c(=O)n(C)c(=O)n3C)n2Cc2ccccc2)ccc1OC(=O)c1ccco1	-2	-5	-7	3	0	21*
CC(C)CN1C(=O)C[C@]2(C(=O)N(C)c3ccc(NS(=O)(=O)C4CC4)cc32)C1c1ccccc1 (stereo partly drawn)	nt	nt	-2	4	0	-16
Cc1ccccc1C(=O)N1CCC(C(=O)Nc2cccc(F)c2)CC1	0	0	0	-9	-5	26*
Cc1ccc(-c2cnc3n2CCCCC3)cc1	-9	-4	-1	-8	2	-7
CCCCCCCCN1C(=O)[C@@H](CC(=O)NCCCOCCCC)C[C@@]2(C(=O)OC)C1=C[C@H](C(C)C)O[C@@H]2C1CC1	nt	nt	-1	3	-2	0
COCCNC(=O)c1onc(CSc2ccccc2C)c1C(=O)O	1	-1	22*	5	1	1
O=C(Oc1c(CN2CCOCC2)cc(Cl)c2cccnc12)c1ccc(F)cc1	30	7	-4	-12	6	4
N=c1c(C(=O)NC2CCCC2)cc2c(=O)n3ccccc3nc2n1CCCN1CCOCC1	-1	-3	5	4	1	0
Cc1ccc(-c2nnc(SCC(=O)c3ccc(O)c(O)c3)n2-c2ccc(Cl)cc2)cc1	nt	nt	-8	4	14	1
CC(=O)Nc1ccc(Nc2ccc3c4c(cc(=O)n3C)-c3ccccc3C(=O)c24)cc1	21	1	2	2	16	4
COc1ccc2c(c1)c(C(=O)N/N=C/c1ccc(Br)cc1)c(C)n2C	-17	7	3	-1	-2	0
Cc1ccc(Cn2cc(CN3[C@@H](Cc4ccccc4)COc4cc(Br)ccc4S3(=O)=O)nn2)cc1	nt	nt	5	5	4	1
O=C1NN(c2ccc(Br)cc2)C(=O)/C1=C\c1ccc(O)cc1O	6	-4	1	-2	25	7
COc1cc(CC2COC(c3ccc(O)c(OC)c3)C2COC(C)=O)ccc1O (stereo not drawn)	11	23*	2	1	10	2
C=CCCC(=O)N1C[C@H]2CCN(C)[C@H]2C[C@H]1c1ccccc1Br	nt	8	2	2	4	-8
O=C(O[C@@H]1OC2COC(=O)c3cc(O)c(O)c(O)c3-c3c(cc(O)c(O)c3O)C(=O)O[C@@H]([C@H]1O)[C@@H]2O)c1cc(O)c(O)c(O)c1	41*	nt	nt	nt	nt	nt

Screening data as filed in PubChem BioAssay.
